Assay results reported in ChEMBL document CHEMBL3217641, “Structure-function study of gemini derivatives with two different side chains at C-20, Gemini-0072 and Gemini-0097” (Medchemcomm, 2011).

Tests used:
[1] = biological target: T1, Vitamin D3 receptor A (Danio rerio) (UniProt Q9PTN2); experiment: Agonist activity at zebrafish gal4-VDR LBD expressed in human MCF7 cells by luciferase reporter gene based transactivation assay relative to 1alpha,25(OH)2D3; assay type: cell-based; details: tested as the 2H-labelled form
T1 sequence (whole entry): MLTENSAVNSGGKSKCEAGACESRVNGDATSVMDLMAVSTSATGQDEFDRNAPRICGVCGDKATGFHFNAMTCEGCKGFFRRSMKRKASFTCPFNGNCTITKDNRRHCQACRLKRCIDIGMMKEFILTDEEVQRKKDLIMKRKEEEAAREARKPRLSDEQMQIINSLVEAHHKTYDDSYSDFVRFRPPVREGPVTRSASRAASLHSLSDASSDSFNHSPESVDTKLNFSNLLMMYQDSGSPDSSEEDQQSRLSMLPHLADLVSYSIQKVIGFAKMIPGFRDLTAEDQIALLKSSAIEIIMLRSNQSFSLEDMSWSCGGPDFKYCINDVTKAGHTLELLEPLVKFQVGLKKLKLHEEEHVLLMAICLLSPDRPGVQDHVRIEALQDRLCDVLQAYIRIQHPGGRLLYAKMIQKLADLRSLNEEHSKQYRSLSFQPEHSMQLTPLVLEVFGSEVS
Summary of the method: (§1)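 Transient transfection of MCF-7 cells (10^5/well, grown overnight in phenol red-free DMEM with 10% charcoal-treated FBS, gentamicin, insulin) with Gal4DBD-zVDR(156–453), ptk-LUC reporter, β-galactosidase control and carrier plasmid via jetPEI. After 10 h, ligands at 0.1, 1, 10, 100 nM versus DMSO solvent for 24 h. Luciferase normalized to β-galactosidase; triplicates, mean and S.D.; EC50 derived.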

[2] = biological target: T1, Vitamin D3 receptor A (Danio rerio); experiment: Agonist activity at zebrafish gal4-VDR LBD expressed in human MCF7 cells by luciferase reporter gene based transactivation assay relative to parental gemini; assay type: cell-based; details: tested as the 2H-labelled form; summary of the method: as §1
Vitamin D3 receptor A = biological target: T2, Vitamin D3 receptor A (Danio rerio, UniProt Q9PTN2); experiment: Agonist activity at zebrafish gal4-VDR LBD expressed in human MCF7 cells by luciferase reporter gene based transactivation assay; assay type: cell-based
T2 sequence (Q9PTN2 whole entry): T1 sequence (whole entry)
Summary of the method: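 MCF-7 cells (10^5/well) were grown overnight in phenol red-free DMEM with 10% charcoal-treated FBS and 0.6 μg/ml insulin. They were transfected with jetPEI using Gal4DBD-zVDR(156–453) (25 ng), ptk-LUC reporter (250 ng) and β-galactosidase control (50 ng). After 10 h, ligand at 0.1–100 nM or DMSO solvent was added. After 24 h, luciferase was read, normalized to β-gal, in triplicate.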

[3] = Antiproliferative activity against ER positive human MCF10AT1 cells after 3 days by [3H]thymidine uptake assay; assay type: functional
[4] = Antiproliferative activity against ER positive human MCF10CA1a cells after 3 days by [3H]thymidine uptake assay; assay type: functional
[5] = Antiproliferative activity against ER positive human MCF10AT1 cells after 3 days by [3H]thymidine uptake assay relative to 1alpha,25(OH)2D3; assay type: functional
[6] = Antiproliferative activity against ER positive human MCF10CA1a cells after 3 days by [3H]thymidine uptake assay relative to 1alpha,25(OH)2D3; assay type: functional
[7] = Antiproliferative activity against ER negative human MCF10DCIS.com cells after 3 days by [3H]thymidine uptake assay
[8] = Antiproliferative activity against ER negative human MCF10DCIS.com cells after 3 days by [3H]thymidine uptake assay relative to 1alpha,25(OH)2D3

Row | Structure (SMILES) | fold change (FC) [1] | fold change (FC) [2] | EC50 (Vitamin D3 receptor A) [nM] | IC50 [3] [nM] | IC50 [4] [nM] | fold change (FC) [5] | fold change (FC) [6] | IC50 [7] [nM] | fold change (FC) [8]
1 | CC(C)(O)CCC[C@@H](CC#CC(O)(C(F)(F)F)C(F)(F)F)[C@H]1CC[C@H]2/C(=C/C=C3C[C@H](O)C[C@@H](O)C3)CCC[C@]12C | 36 | 8 | – | – | – | – | – | – | –
2 | C=C1/C(=C\C=C2/CCC[C@]3(C)[C@@H](C(CCCC(C)(C)O)CCCC(C)(C)O)CC[C@@H]23)C[C@H](O)C[C@H]1O | – | – | 1.2 | – | – | – | – | – | –
3 | CC(C)(O)CCC[C@H](CC#CC(O)(C(F)(F)F)C(F)(F)F)[C@H]1CC[C@H]2/C(=C/C=C3C[C@H](O)C[C@@H](O)C3)CCC[C@]12C | 22 | 5 | – | – | – | – | – | – | –

Continued, in another order:

Row | fold change (FC) [1] | fold change (FC) [2] | EC50 (Vitamin D3 receptor A) [nM] | Structure (SMILES) | IC50 [3] [nM] | IC50 [4] [nM] | fold change (FC) [5] | fold change (FC) [6] | IC50 [7] [nM] | fold change (FC) [8]
4 | – | – | 0.15 | [2H]C([2H])([2H])C(O)(CCC[C@@H](CC#CC(O)(C(F)(F)F)C(F)(F)F)[C@H]1CC[C@H]2/C(=C/C=C3C[C@H](O)C[C@@H](O)C3)CCC[C@]12C)C([2H])([2H])[2H] | 0.23 | 0.09 | 10 | 10 | 0.23 | 10
5 | – | – | 0.25 | [2H]C([2H])([2H])C(O)(CCC[C@H](CC#CC(O)(C(F)(F)F)C(F)(F)F)[C@H]1CC[C@H]2/C(=C/C=C3C[C@H](O)C[C@@H](O)C3)CCC[C@]12C)C([2H])([2H])[2H] | 0.51 | 0.15 | 10 | 10 | 0.36 | 10
